In ChEMBL document CHEMBL4033651, “Exploration of flexible phenylpropylurea scaffold as novel cardiac myosin activators for the treatment of systolic heart failure” (Eur J Med Chem, 2017):

Tests used:
Rattus norvegicus [1] = experiment: Positive inotropic activity in Sprague-Dawley rat heart assessed as ejection fraction at 16 ug/kg/min for 3 mins by echocardiographic analysis (reference value: 67.16 to 85.81%); assay type: functional
Summary of the method: (§1)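 Seven-week-old male Sprague-Dawley rats under 1.5 % isoflurane via nosecone. Drug given through a right internal jugular vein central line. Left ventricular fractional shortening and ejection fraction measured by echocardiography with and without sample, expressed as % increase.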

Rattus norvegicus [2] = experiment: Effect on hemodynamic parameters in Sprague-Dawley rat heart assessed as heart rate at 8 ug/kg/min (reference value: 260 to 322 bpm); assay type: functional
Rattus norvegicus [3] = experiment: Positive inotropic activity in Sprague-Dawley rat heart assessed as left ventricular posterior wall thickness end diastole at 4 ug/kg/min for 3 mins by echocardiographic analysis (reference value: 0.88 to 1.54 mm); assay type: functional
Summary of the method: (§2)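 Male Sprague-Dawley rats, seven weeks old, anaesthetised with 1.5 % isoflurane given by nosecone. Compound infused through the right internal jugular vein, used as a central venous line. Left ventricular dimensions measured by echocardiography.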

Rattus norvegicus [4] = experiment: Positive inotropic activity in Sprague-Dawley rat heart assessed as left ventricular posterior wall thickness end systole at 8 ug/kg/min for 3 mins by echocardiographic analysis (reference value: 2.07 to 2.46 mm); assay type: functional; summary of the method: as §2
Rattus norvegicus [5] = experiment: Effect on hemodynamic parameters in Sprague-Dawley rat heart assessed as dPdT max at 8 ug/kg/min (reference value: 4162 to 5214 mmHg/s); assay type: functional
Rattus norvegicus [6] = experiment: Positive inotropic activity in Sprague-Dawley rat heart assessed as left ventricular internal diameter end diastole at 8 ug/kg/min for 3 mins by echocardiographic analysis (reference value: 5.66 to 7.80 mm); assay type: functional; summary of the method: as §2
Oryctolagus cuniculus = species on record: Oryctolagus cuniculus; experiment: Activation of actin-stimulated rabbit psoas skeletal muscle myosin S1 fragment ATPase activity at 100 uM after 10 mins by spectrophotometric analysis
Summary of the method: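 Rabbit skeletal S1 myosin with actin thin filament complex at pCa 6.5, in 20 mM Tris HCl pH 7.5, 15 mM KCl, 6 mM MgCl2, 1 mM ATP. Compound at single 100 uM dose, 10 min at room temperature. Cytophos stop; phosphate read at 650 nm. % activity versus blank-corrected DMSO control.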

Rattus norvegicus [7] = experiment: Positive inotropic activity in Sprague-Dawley rat heart assessed as left ventricular internal diameter end systole at 4 ug/kg/min for 3 mins by echocardiographic analysis (reference value: 2.50 to 4.78 mm); assay type: functional; summary of the method: as §2
Rattus norvegicus [8] = experiment: Positive inotropic activity in Sprague-Dawley rat heart assessed as left ventricular posterior wall thickness end systole at 16 ug/kg/min for 3 mins by echocardiographic analysis (reference value: 2.07 to 2.46 mm); assay type: functional; summary of the method: as §2
Rattus norvegicus [9] = experiment: Positive inotropic activity in Sprague-Dawley rat heart assessed as ejection fraction at 2 to 16 ug/kg/min for 3 mins by echocardiographic analysis; assay type: functional; summary of the method: as §1
Rattus norvegicus [10] = experiment: Effect on hemodynamic parameters in Sprague-Dawley rat heart assessed as heart rate at 16 ug/kg/min (reference value: 274 to 322 bpm); assay type: functional
Rattus norvegicus [11] = experiment: Positive inotropic activity in Sprague-Dawley rat heart assessed as left ventricular internal diameter end systole at 16 ug/kg/min for 3 mins by echocardiographic analysis (reference value: 2.50 to 4.78 mm); assay type: functional; summary of the method: as §2
Rattus norvegicus [12] = experiment: Positive inotropic activity in Sprague-Dawley rat heart assessed as left ventricular posterior wall thickness end systole at 4 ug/kg/min for 3 mins by echocardiographic analysis (reference value: 2.07 to 2.46 mm); assay type: functional; summary of the method: as §2
Rattus norvegicus [13] = experiment: Effect on hemodynamic parameters in Sprague-Dawley rat heart assessed as end-diastolic pressure at 16 ug/kg/min (reference value: 7.68 to 9.64 mmHg); assay type: functional
Rattus norvegicus [14] = experiment: Positive inotropic activity in Sprague-Dawley rat heart assessed as left ventricle fractional shortening at 2 to 16 ug/kg/min for 3 mins by echocardiographic analysis; assay type: functional; summary of the method: as §1
Rattus norvegicus [15] = experiment: Positive inotropic activity in Sprague-Dawley rat heart assessed as fractional shortening at 4 ug/kg/min for 3 mins by echocardiographic analysis (reference value: 38.60 to 55.81%); assay type: functional; summary of the method: as §1
Rattus norvegicus [16] = experiment: Positive inotropic activity in Sprague-Dawley rat heart assessed as fractional shortening at 8 ug/kg/min for 3 mins by echocardiographic analysis (reference value: 38.60 to 55.81%); assay type: functional; summary of the method: as §1
Rattus norvegicus [17] = experiment: Positive inotropic activity in Sprague-Dawley rat heart assessed as left ventricular internal diameter end diastole at 4 ug/kg/min for 3 mins by echocardiographic analysis (reference value: 5.66 to 7.80 mm); assay type: functional; summary of the method: as §2
Gallus gallus = species on record: Gallus gallus; experiment: Activation of actin-stimulated chicken gizzard smooth muscle myosin S1 fragment ATPase activity at 100 uM after 10 mins by spectrophotometric analysis
Summary of the method: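 Chicken gizzard smooth muscle S1 myosin with actin plus tropomyosin at pCa 6.5, in 20 mM Tris HCl pH 7.5, 15 mM KCl, 6 mM MgCl2, 1 mM ATP. Compound at single 100 uM dose, 10 min at room temperature. Cytophos stop; phosphate read at 650 nm. % activity versus blank-corrected DMSO control.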

Rattus norvegicus [18] = experiment: Effect on hemodynamic parameters in Sprague-Dawley rat heart assessed as end-diastolic pressure at 8 ug/kg/min (reference value: 7.68 to 9.83 mmHg); assay type: functional
Rattus norvegicus [19] = experiment: Positive inotropic activity in Sprague-Dawley rat heart assessed as ejection fraction at 4 ug/kg/min for 3 mins by echocardiographic analysis (reference value: 67.16 to 85.81%); assay type: functional; summary of the method: as §1
Rattus norvegicus [20] = experiment: Positive inotropic activity in Sprague-Dawley rat heart assessed as heart rate at 4 ug/kg/min for 3 mins by echocardiographic analysis (reference value: 281 to 347 bpm); assay type: functional
Bos taurus = species on record: Bos taurus; experiment: Activation of actin-stimulated bovine cardiac myosin S1 fragment ATPase activity in sarcomere at 10 uM after 10 mins by spectrophotometric analysis
Summary of the method: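 Bovine cardiac S1 myosin with actin thin filament complex at pCa 6.5, in 20 mM Tris HCl pH 7.5, 15 mM KCl, 6 mM MgCl2, 1 mM ATP. Compound at 10 μM, 10 min at room temperature. Stopped with Cytophos reagent; liberated phosphate read at 650 nm. % activity calculated relative to DMSO negative control, blank-corrected.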

Rattus norvegicus [21] = experiment: Effect on hemodynamic parameters in Sprague-Dawley rat heart assessed as dPdT min at 16 ug/kg/min (reference value: -5462 to -4611 mmHg/s); assay type: functional
Rattus norvegicus [22] = experiment: Positive inotropic activity in Sprague-Dawley rat heart assessed as ejection fraction at 8 ug/kg/min for 3 mins by echocardiographic analysis (reference value: 67.16 to 85.81%); assay type: functional; summary of the method: as §1
Rattus norvegicus [23] = experiment: Positive inotropic activity in Sprague-Dawley rat heart assessed as left ventricular posterior wall thickness end diastole at 16 ug/kg/min for 3 mins by echocardiographic analysis (reference value: 0.88 to 1.54 mm); assay type: functional; summary of the method: as §2
Rattus norvegicus [24] = experiment: Positive inotropic activity in Sprague-Dawley rat heart assessed as left ventricular posterior wall thickness end diastole at 8 ug/kg/min for 3 mins by echocardiographic analysis (reference value: 0.88 to 1.54 mm); assay type: functional; summary of the method: as §2
Rattus norvegicus [25] = experiment: Positive inotropic activity in Sprague-Dawley rat heart assessed as heart rate at 16 ug/kg/min for 3 mins by echocardiographic analysis (reference value: 281 to 347 bpm); assay type: functional
Rattus norvegicus [26] = experiment: Effect on hemodynamic parameters in Sprague-Dawley rat heart assessed as dPdT max at 16 ug/kg/min (reference value: 4162 to 5214 mmHg/s); assay type: functional

| Structure (SMILES) | Activity (Rattus norvegicus [1]) [%] | Activity (Rattus norvegicus [2]) [bpm] | Activity (Rattus norvegicus [3]) [mm] | Activity (Rattus norvegicus [4]) [mm] | Activity (Rattus norvegicus [5]) [mmHg/s] | Activity (Rattus norvegicus [6]) [mm] | Activity (Oryctolagus cuniculus) [%] | Activity (Rattus norvegicus [7]) [mm] | Activity (Rattus norvegicus [8]) [mm] | Activity (Rattus norvegicus [9]) [%] | Activity (Rattus norvegicus [10]) [bpm] | Activity (Rattus norvegicus [11]) [mm] | Activity (Rattus norvegicus [12]) [mm] | Activity (Rattus norvegicus [13]) [mmHg] | Activity (Rattus norvegicus [14]) [%] | Activity (Rattus norvegicus [15]) [%] | Activity (Rattus norvegicus [16]) [%] | Activity (Rattus norvegicus [17]) [mm] | Activity (Gallus gallus) [%] | Activity (Rattus norvegicus [18]) [mmHg] | also measured |
| --- | --- | --- | --- | --- | --- | --- | --- | --- | --- | --- | --- | --- | --- | --- | --- | --- | --- | --- | --- | --- | --- |
| COC(=O)N1CCN(Cc2cccc(NC(=O)Nc3ccc(C)nc3)c2F)CC1 [OMECAMTIV MECARBIL] | 89.17 | 292 | 1.36 | 2.68 | 6143 | 5.97 | 2.8 | 2.63 | 2.77 | 13.35 | 297 | 2.55 | 2.81 | 6.46 | 20.32 | 58.9 | 61.03 | 6.41 | -5.5 | 6.21 | Activity (Rattus norvegicus [19]): 87.85%; Activity (Rattus norvegicus [20]): 368 bpm; Activity (Bos taurus): 58%; Activity (Rattus norvegicus [21]): -6342 mmHg/s; Activity (Rattus norvegicus [22]): 89.52%; Activity (Rattus norvegicus [23]): 1.36 mm; Activity (Rattus norvegicus [24]): 1.23 mm; Activity (Rattus norvegicus [25]): 367 bpm; Activity (Rattus norvegicus [26]): 6867 mmHg/s |
| O=C(NCCCc1ccccc1)NCc1ccccc1 | 95.44 | 271 | 1.62 | 2.68 | 4644 | 5.97 | 1.4 | 3.03 | 3.03 | 18.27 | 272 | 1.58 | 2.24 | 11.33 | 30.04 | 45.67 | 73.53 | 5.57 | -3.7 | 10.71 | Activity (Rattus norvegicus [19]): 76.44%; Activity (Rattus norvegicus [20]): 395 bpm; Activity (Bos taurus): 53.3%; Activity (Rattus norvegicus [21]): -5405 mmHg/s; Activity (Rattus norvegicus [22]): 96.1%; Activity (Rattus norvegicus [23]): 1.71 mm; Activity (Rattus norvegicus [24]): 1.49 mm; Activity (Rattus norvegicus [25]): 412 bpm; Activity (Rattus norvegicus [26]): 4740 mmHg/s |
